Series [1] has as its target T1, Nonstructural protein 5A (Hepatitis C virus) (UniProt Q5L478).
T1 sequence (whole entry): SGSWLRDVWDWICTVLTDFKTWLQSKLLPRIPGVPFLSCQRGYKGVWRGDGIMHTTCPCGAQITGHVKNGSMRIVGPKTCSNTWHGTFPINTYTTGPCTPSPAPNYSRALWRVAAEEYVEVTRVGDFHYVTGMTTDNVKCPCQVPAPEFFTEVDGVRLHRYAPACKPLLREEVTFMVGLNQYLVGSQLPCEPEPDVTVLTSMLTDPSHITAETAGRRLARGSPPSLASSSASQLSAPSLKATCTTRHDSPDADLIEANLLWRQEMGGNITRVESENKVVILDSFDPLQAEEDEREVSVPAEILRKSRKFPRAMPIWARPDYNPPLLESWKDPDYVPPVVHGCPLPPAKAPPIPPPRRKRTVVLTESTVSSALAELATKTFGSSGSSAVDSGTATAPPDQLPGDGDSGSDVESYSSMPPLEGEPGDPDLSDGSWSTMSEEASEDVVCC
As to the kind of experiment: Inhibition of NS5A Q30E mutant in HuH7 cell infected HCV genotype 1a H77 assessed as decrease in viral replication after 4 days by luciferase reporter gene assay relative to wild type protein. The following applies: Hepatitis C virus (isolate H77). The essentials: (§1)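 Stable subgenomic luciferase replicons in Huh-7 cells: genotype 1a-H77 carrying NS5A substitutions M28T, Q30E, Q30R, Y93C, Y93H or Y93N, tested alongside the wild-type replicon. Cells are incubated 4 days with compound in DMEM with 5% FBS. Luciferase read-out, EC50 by 4-parameter logistic fit, and fold change versus wild type.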

The test system of series [2] is T2, Nonstructural protein 5A (Hepatitis C virus), Q5L478 [Y93H].
T2 sequence (whole entry): T1 sequence (whole entry) with Y93H
As to the kind of experiment: Inhibition of NS5A Y93H mutant in HuH7 cell infected HCV genotype 1a H77 assessed as decrease in viral replication after 4 days by luciferase reporter gene assay relative to wild type protein. The note with it: Hepatitis C virus (isolate H77). An outline of the steps: as §1
(In general: A reporter such as luciferase makes a cellular process visible.)

Series [3] deals with T3, Nonstructural protein 5A (Hepatitis C virus), Q5L478 [Y93N].
T3 sequence (whole entry): T1 sequence (whole entry) with Y93N
As to the kind of experiment: Inhibition of NS5A Y93N mutant in HuH7 cell infected HCV genotype 1a H77 assessed as decrease in viral replication after 4 days by luciferase reporter gene assay relative to wild type protein. The following applies: Hepatitis C virus (isolate H77). The essentials: as §1

The nature of series [4]: Half life in mouse at 3 mg/kg, iv by LC-MS method. The note with it: in vivo. It counts as ADME, organism-based. The essentials: (§2)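 Single dose, 3 mg/kg, in mouse or rat. IV vehicle: DMSO:Tween 80:PEG-400:D5W 2:5:20:73 (v/v). PO vehicle: Phosol 53 MCT:PEG-400:Poloxamer 124:Cremophor RH40 40:20:20:20 (w/w). Acetonitrile protein precipitation, then LC-MS/MS in negative-ion MRM against an internal standard; LOQ ~20 ng/mL.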

Series [5] is described as follows: Plasma clearance in mouse at 3 mg/kg, iv by LC-MS method. The format is ADME, organism-based. An outline of the steps: as §2
Series [6] can be described thus: Oral bioavailability in mouse at 3 mg/kg by LC-MS method. It counts as ADME, organism-based. The following applies: in vivo. The essentials: as §2
For series [7], the system named is T3, Nonstructural protein 5A (Hepatitis C virus), Q5L478 [Y93N]. As to the kind of experiment: Inhibition of NS5A Y93N mutant in HuH7 cell infected HCV genotype 1b Con1 assessed as decrease in viral replication after 4 days by luciferase reporter gene assay relative to wild type protein. The following applies: Hepatitis C virus (isolate Con1). An outline of the steps:
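Stable subgenomic luciferase replicons in Huh-7 cells: genotype 1b-Con1 carrying NS5A Y93H or Y93N, tested alongside the wild-type replicon. Cells are incubated 4 days with compound in DMEM with 5% FBS. Luciferase read-out, EC50 from a 4-parameter logistic fit, expressed as fold change versus wild type.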

Series [8] in a line: Apparent volume of distribution in mouse at 3 mg/kg, iv by LC-MS method. It counts as ADME, organism-based. The following applies: in vivo, read-out: Vc. An outline of the steps:
as §2

Series [9] is described as follows: Half life in dog at 1 mg/kg, iv by LC-MS method. The format is ADME, organism-based, Canis lupus familiaris. The note with it: in vivo. The essentials:
(§3)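 Single dose in dog or monkey, 1 mg/kg IV or 2.5 mg/kg PO. Plasma drug measured by LC-MS after acetonitrile protein precipitation with an internal standard. Quantified by linear regression of parent/internal-standard peak-area ratio against spiked standards.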

Series [10] in a line: Apparent volume of distribution in dog at 1 mg/kg, iv by LC-MS method. The following applies: in vivo, read-out: Vc. The format is ADME, organism-based, Canis lupus familiaris. An outline of the steps:
as §3

Series [11] can be described thus: Half life in monkey at 1 mg/kg, iv by LC-MS method. The format is ADME, organism-based, Macaca mulatta. The following applies: rhesus monkey, in vivo. The essentials: as §3
A short description of series [12]: AUClast in monkey at 1 mg/kg, iv by LC-MS method. The note with it: rhesus monkey, in vivo. It counts as ADME, organism-based, Macaca mulatta. The arrangement: dose 1 mg/kg, time 0 - last, route intravenous. An outline of the steps:
as §3

Series [13] in a line: Plasma clearance in monkey at 1 mg/kg, iv by LC-MS method. The format is ADME, organism-based, Macaca mulatta. The following applies: rhesus monkey. An outline of the steps: as §3
Series [14] can be described thus: AUClast in rat at 3 mg/kg, po by LC-MS method. The format is ADME, organism-based. Further details: dose 3 mg/kg, route oral, time 0 - last. The note with it: in vivo. An outline of the steps: as §2
A short description of series [15]: Cmax in dog at 2.5 mg/kg, po by LC-MS method. The note with it: in vivo. The arrangement: dose 2.5 mg/kg, route oral. It counts as ADME, organism-based, Canis lupus familiaris. The essentials:
as §3

The nature of series [16]: Drug level in dog at 2.5 mg/kg, po at 24 hrs by LC-MS method. The format is ADME, organism-based, Canis lupus familiaris. The note with it: in vivo, read-out: Drug uptake. The essentials:
as §3

The nature of series [17]: Half life in monkey at 2.5 mg/kg, po by LC-MS method. It counts as ADME, organism-based, Macaca mulatta. The note with it: rhesus monkey, in vivo. An outline of the steps: as §3
A short description of series [18]: Cmax in monkey at 2.5 mg/kg, po by LC-MS method. The format is ADME, organism-based, Macaca mulatta. Further details: dose 2.5 mg/kg, route oral. The note with it: rhesus monkey, in vivo. An outline of the steps:
as §3

The nature of series [19]: Drug level in monkey at 2.5 mg/kg, po at 24 hrs by LC-MS method. It counts as ADME, organism-based, Macaca mulatta. The following applies: rhesus monkey, in vivo, read-out: Drug uptake. An outline of the steps:
as §3

Series [20] in a line: AUClast in monkey at 2.5 mg/kg, po by LC-MS method. It counts as ADME, organism-based, Macaca mulatta. Further details: dose 2.5 mg/kg, time 0 - last, route oral. The following applies: rhesus monkey, in vivo. The essentials: as §3

Changes are numbered by the printed parent chain. A value given as a limit tells only on which side of the number the result lay.

With `COC(=O)N[C@H](C(=O)N1CCC[C@H]1c1nc2cc([C@H]3CC[C@H](c4cc5nc([C@@H]6CCCN6C(=O)[C@@H](NC(=O)OC)[C@@H](C)OC)[nH]c5cc4F)N3c3cc(F)c(N4CCC(c5ccc(F)cc5)CC4)c(F)c3)c(F)cc2[nH]1)[C@@H](C)OC` [PIBRENTASVIR], the fold change (FC) amounted to 2.4 in series [1], 6.7 in series [2], 6.7 in series [3] and 0.6 in series [7]. The half-life – broadly, how long it takes for the measured level to halve – is 2 h in series [4], 7.1 h in series [9], 8.3 h in series [11] and 5.69 h in [17]. Besides, the clearance (as a rule, a measure of how efficiently the substance is removed, as volume per time) in [5] is under 0.05 mL/min/kg; in series [13] it was 2.5 mL/min/kg. In addition, the bioavailability (usually the share of a dose that reaches the circulation, judged against a reference dose that is usually intravenous) in series [6] amounted to 7.9%. Also, the Vd amounted to 0.09 L/kg in series [8] and 0.1 L/kg in [10]. Moreover, the AUC(0-t) (usually exposure summed from dosing to a finite time, without extrapolation to infinity) in series [12] was determined as 6470 ng·h/mL; in series [14] it was 3600 ng·h/mL; in series [20], 2250 ng·h/mL. Further, the Cmax (as a rule, the maximum level reached in the sampled fluid or tissue) stood at 562 nM in series [15] and 260 nM in series [18]. For the same compound, the concentration at 24 h was determined as 82 nM in series [16] and 17 nM in [19].

The values above are taken from ChEMBL document CHEMBL4177761, “Highlights of the Structure-Activity Relationships of Benzimidazole Linked Pyrrolidines Leading to the Discovery of the Hepatitis C Virus NS5A Inhibitor Pibrentasvir (ABT-530)” (J Med Chem, 2018).
